Source: PubChem (Johns Hopkins Ion Channel Center)
KCNQ1 inh: blocks the human KCNQ1 potassium channel; 310,000 tested, 1.3% active; B-score at 10 µM; P51787; AID 2642; CHO-K1 KCNQ1, FluxOR thallium flux fluorescence; active compounds read high;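 active means compounds whose thallium flux B-score, printed positive for inhibition, exceeds three library SD while starting fluorescence stays within three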;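 further: channel opened by potassium depolarization with thallium stimulus after 20 min compound exposure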
KCNK3 block: human KCNK3 channel inhibition, primary screen | O14649 | CHO-KCNK3 thallium flux, FluxOR fluorescence; active compounds read low | B-score at 10 µM | 340,000 tested, 0.84% active | AID 602410;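 active means B-score under library mean minus 4 SD, starting fluorescence ratio at most library mean plus 5 SD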;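 further: more negative B-score means stronger inhibition of thallium flux through KCNK3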
hERG protect: shields human hERG channel from block by proarrhythmic agents; Q12809; CHO-hERG, FluxOR thallium flux, dofetilide IC70 present; activation (rescue from dofetilide block), less the hit threshold, % at 10 µM; 310,000 tested, 0.51% active; AID 1511;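 active means activation above the mean of controls blocked by dofetilide plus 5 SD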;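 further: thallium influx through hERG after potassium depolarization seen as dye fluorescence rise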
KCNK9 inh: blocks the human KCNK9 two-pore domain potassium channel | Q9NPC2 | HEK293 KCNK9, FluxOR thallium flux fluorescence; active compounds read low | B-score at 10 µM | 310,000 tested, 1.2% active;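 active means ratio B-score over 3 SD below the library mean, with starting fluorescence within 5 SD of its mean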;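 further: negative B-score means less thallium flux so channel inhibition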
Kir21 inh: Kir2.1 (mouse) channel inhibition. HEK293-Kir2.1, FluxOR thallium flux fluorescence; active compounds read low. 310,000 tested, 0.85% active. P35561. B-score at 10 µM. AID 1672;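 active means fluorescence ratio B-score at or below minus 3 SD of library scores, with starting-brightness B-score within 2 SD, cut at about -4.2 in these data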;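 further: channel flux triggered by added potassium and thallium sulfate stimulus; B-score of peak minus minimum fluorescence over baseline after thallium stimulus; more negative B-score means stronger Kir2.1 block with less thallium influx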
Target sequence (P35561 whole entry, looked up): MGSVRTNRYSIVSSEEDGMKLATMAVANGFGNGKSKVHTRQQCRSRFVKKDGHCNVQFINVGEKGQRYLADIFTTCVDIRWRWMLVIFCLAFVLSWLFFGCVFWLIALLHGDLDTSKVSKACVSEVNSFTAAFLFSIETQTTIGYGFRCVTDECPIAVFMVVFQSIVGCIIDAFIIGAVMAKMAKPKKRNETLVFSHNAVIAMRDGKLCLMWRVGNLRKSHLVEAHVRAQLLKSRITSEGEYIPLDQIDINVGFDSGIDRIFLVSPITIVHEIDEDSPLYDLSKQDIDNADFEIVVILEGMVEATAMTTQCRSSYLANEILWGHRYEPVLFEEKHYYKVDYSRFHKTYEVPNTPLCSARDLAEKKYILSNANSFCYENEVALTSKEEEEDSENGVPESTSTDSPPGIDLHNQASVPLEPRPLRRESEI
KCNQ1 pot: potentiators or activators of human KCNQ1 potassium channel | P51787 | CHO-K1 KCNQ1, thallium flux FluxOR fluorescence; active compounds read high | B-score at 10 µM | 310,000 tested, 0.35% active;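 active means fluorescence ratio B-score, a plate-corrected score, at least three library SD, with initial intensity B-score within 5 SD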
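Doses: Single concentration per compound, DMSO matched to controls | Test system: KCNQ1-transfected CHO-K1 cells | Timing: 90 min dye loading and 20 min compound exposure, both at room temperature | Measured by: Kinetic FluxOR thallium fluorescence, 10-s 1-Hz baseline, 110-s post-stimulus read | Medium: Assay buffer with matched DMSO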
* = called active by the depositor. Sampled rows, rich in hits. Any-hit rate of the full collection: about 3.7%.

What do the screens show for `Cn1c(N/N=C/c2c[nH]c3ccccc23)nc2ccccc21`?
KCNQ1 inh: inactive; KCNK3 block: inactive; hERG protect: -24; KCNK9 inh: inactive; Kir21 inh: -5.2*; KCNQ1 pot: inactive

Results for O=C(NC(=S)Nc1ccccc1)c1cc(-c2ccccc2)nc2ccccc12 ?
KCNQ1 inh: inactive; KCNK3 block: inactive; hERG protect: 4; KCNK9 inh: inactive; Kir21 inh: 1; KCNQ1 pot: 33*

Results for CC(=O)NN1C(=O)/C(=C/c2ccc(Br)o2)SC1=S ?
KCNQ1 inh: inactive; KCNK3 block: inactive; hERG protect: -10; KCNK9 inh: inactive; Kir21 inh: -0.88; KCNQ1 pot: inactive

Results for O=C(Oc1ccc(/C=N/O)cc1)c1ccccc1 ?
KCNQ1 inh: inactive; KCNK3 block: inactive; hERG protect: -10; KCNK9 inh: inactive; Kir21 inh: -5.6*; KCNQ1 pot: inactive

How did CNc1ccc(C(=O)c2ccccc2C(=O)O)cc1[N+](=O)[O-] do in these assays?
KCNQ1 inh: inactive; KCNK3 block: inactive; hERG protect: -9; KCNK9 inh: inactive; Kir21 inh: 0.19; KCNQ1 pot: inactive

What do the screens show for `Cc1ccc(Oc2ccccc2NC(=O)CSCC(=O)Nc2cc(C)on2)cc1`?
KCNQ1 inh: inactive; KCNK3 block: inactive; hERG protect: -19; KCNK9 inh: inactive; Kir21 inh: -3.9; KCNQ1 pot: inactive

What do the screens show for `COc1ccc(CNC(=O)CSc2cc(=O)n(C)c3ccccc23)cc1`?
KCNQ1 inh: inactive; KCNK3 block: inactive; hERG protect: -7; KCNK9 inh: inactive; Kir21 inh: -0.61; KCNQ1 pot: inactive

How did Cc1cc(C(=O)Nc2ccc(N3CCCC3)c(Cl)c2)ccc1[N+](=O)[O-] do in these assays?
KCNQ1 inh: inactive; KCNK3 block: inactive; hERG protect: -2; KCNK9 inh: inactive; Kir21 inh: -2.1; KCNQ1 pot: inactive

Results for COc1ccc(/C=C2\C(=O)c3ccccc3OC2c2ccccc2)cc1 (configuration not stated) ?
KCNQ1 inh: inactive; KCNK3 block: inactive; hERG protect: -6; KCNK9 inh: -6.7*; Kir21 inh: 0.33; KCNQ1 pot: inactive

How did COc1ccc(CCNC(=O)COc2nncc3ccccc23)cc1 do in these assays?
KCNQ1 inh: inactive; KCNK3 block: inactive; hERG protect: -20; KCNK9 inh: inactive; Kir21 inh: -0.64; KCNQ1 pot: inactive

How did CC(=O)Nc1ccc(S(=O)(=O)N[C@@H](C)C(=O)NC2CCCc3ccccc32)cc1 (some centres not stated) do in these assays?
KCNK3 block: inactive

How did Cc1ccc(NS(=O)(=O)c2cc([N+](=O)[O-])ccc2NNC(=S)Nc2cccc(Cl)c2)c(C)c1 do in these assays?
KCNQ1 inh: 6*; KCNK3 block: inactive; hERG protect: -17; KCNK9 inh: inactive; Kir21 inh: -2.5; KCNQ1 pot: inactive

Results for CCCOc1ccc(OCCOCCN2CCc3ccccc3C2)cc1 ?
KCNQ1 inh: inactive; KCNK3 block: inactive; hERG protect: -10; KCNK9 inh: inactive; Kir21 inh: -10*; KCNQ1 pot: inactive

How did Cc1cccc2cc3c(N)c(C#N)sc3nc12 do in these assays?
KCNQ1 inh: inactive; KCNK3 block: inactive; hERG protect: -13; KCNK9 inh: inactive; Kir21 inh: -2.2; KCNQ1 pot: inactive

Results for CC(=O)N1CCN(C(=O)COC(=O)/C=C/c2ccccc2[N+](=O)[O-])CC1 ?
KCNK3 block: inactive

Results for Cc1ccc(N(Cc2ccco2)C(=O)c2ccc(N3CCCCC3)c([N+](=O)[O-])c2)cc1 ?
KCNQ1 inh: 8*; KCNK3 block: inactive; hERG protect: -7; KCNK9 inh: inactive; Kir21 inh: 0.87; KCNQ1 pot: inactive

What do the screens show for `COc1nc(N2CCCC2)nc(-n2nnc(C(C)=O)c2C)n1`?
KCNQ1 inh: inactive; KCNK3 block: inactive; hERG protect: -8; KCNK9 inh: inactive; Kir21 inh: -4.9; KCNQ1 pot: inactive
